Assay results pooled from the literature.
Each line is one published result; the experiments were not run side by side.
Target: 3-phosphoinositide-dependent protein kinase 1 (PDPK1, Homo sapiens, UniProt O15530)
Residues used in one study (O15530 1-556): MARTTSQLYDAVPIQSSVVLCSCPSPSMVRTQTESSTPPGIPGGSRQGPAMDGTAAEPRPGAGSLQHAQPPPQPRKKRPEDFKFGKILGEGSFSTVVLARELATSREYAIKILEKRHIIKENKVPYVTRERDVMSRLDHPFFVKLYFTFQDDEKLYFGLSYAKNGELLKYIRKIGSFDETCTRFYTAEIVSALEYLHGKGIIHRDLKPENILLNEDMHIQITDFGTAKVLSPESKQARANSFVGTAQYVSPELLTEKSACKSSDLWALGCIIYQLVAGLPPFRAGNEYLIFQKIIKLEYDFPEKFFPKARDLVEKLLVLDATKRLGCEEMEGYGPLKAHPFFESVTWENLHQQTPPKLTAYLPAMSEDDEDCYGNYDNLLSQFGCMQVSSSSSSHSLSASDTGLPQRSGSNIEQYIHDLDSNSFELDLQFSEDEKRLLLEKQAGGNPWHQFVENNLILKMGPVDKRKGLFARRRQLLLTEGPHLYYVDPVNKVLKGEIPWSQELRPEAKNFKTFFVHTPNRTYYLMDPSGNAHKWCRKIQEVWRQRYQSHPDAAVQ

`COc1ncccc1-c1cnn2ccc(N3CCN(C(=O)OC(C)C)CC3)nc12` gave a remaining binding of 82% (binding, competition with immobilised ligand; 1 µM).
`O=c1[nH]c2ccccc2n1C1CCN(Cc2ccc(-c3[nH]c4cc5ncnc5cc4nc3-c3ccccc3)cc2)CC1` has a remaining signal of 107% (cell-free assay; 0.5 µM).
`Cc1nn(C)cc1-c1nc2c(N3CCN(Cc4ccc(Cl)cc4)CC3)c(Cl)cnc2[nH]1` has a remaining binding of 100% (binding, competition with immobilised ligand; 1 µM).
`Nc1ncc(-c2nc(N3CCOCC3)nc(N3CCOCC3)n2)c(C(F)F)n1` gave a remaining binding of 83% (binding, competition with immobilised ligand; 10 µM).
With `Cn1cc(-c2cc(F)cc(N3CCn4c(cc5c4CCCC5)C3=O)c2CO)cc(Nc2ccc(N3CCN(C4COC4)CC3)cn2)c1=O` the inhibition was 1% (enzyme activity, inhibitor; 0.1 µM).
For `C#Cc1n[nH]c2c(-c3cn([C@@H](C)c4ccccn4)c(=O)[nH]c3=O)cc(F)cc12`, the inhibition was 4.7% (enzyme activity, inhibitor; 0.1 µM).
With `Cn1cncc1[C@@](O)(COc1ccc(C#N)cc1-c1ccc(OC(F)(F)F)cc1)c1ccc(C#N)cc1` the remaining binding was 96% (cell-free assay, competition with immobilised ligand; 1 µM).
`CC(C)(C)c1cc(C=C(C#N)C#N)cc(Br)c1O` gave a remaining activity of 102% (enzyme activity, inhibitor; 0.5 µM).
`C#Cc1n[nH]c2c(-c3cn([C@@H](C)c4ccccc4)c(=O)[nH]c3=O)cc(F)cc12` gave an inhibition of 4% (enzyme activity, inhibitor; 0.1 µM).
